# Source: ChEMBL document CHEMBL4130374, “Discovery of 9H-purins as potential tubulin polymerization inhibitors: Synthesis, biological evaluation and structure-activity relationships” (Eur J Med Chem, 2017)
# Legend:
# K562 = experiment: Antiproliferative activity against human K562 cells after 48 hrs by MTT assay; type: functional; settings: K562, 48 h
# Summary of the method: (§1)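 Log-phase cells, harvested by trypsinization, seeded 24 h, then exposed to a range of compound concentrations for 48 h. Culture in RPMI 1640 with 4% FBS, penicillin/streptomycin, 37°C, 5% CO2. DMSO below 1% final; 5-Fu as positive control. Readout is MTT (0.5 mg/mL, 4 h), formazan dissolved in DMSO, absorbance at 570 nm. GI50 = 50% growth inhibition versus untreated cells; means ± SD of at least two independent experiments.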
# SH-SY5Y = experiment: Antiproliferative activity against human SH-SY5Y cells after 48 hrs by MTT assay; type: functional; summary of the method: as §1
# AGS [1] = experiment: Antiproliferative activity against human AGS cells after 48 hrs by MTT assay; type: functional; summary of the method: as §1
# [2] = Cytotoxicity against mouse HT22 cells after 48 hrs by MTT assay; type: cell-based, HT-22
# Summary of the method: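 MTT readout after 48 h exposure; CC50 is the 50% cytotoxic concentration, mean of three repeated experiments.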
# Tubulin (Sus scrofa) = experiment: Inhibition of pig brain tubulin polymerization at 10 uM by spectrophotometry relative to control
# [3] = Selectivity index, ratio of GI50 for mouse HT22 cells to GI50 for human SH-SY5Y cells; type: toxicity; settings: HT22 cells and SH-SY5Y cells, read-out: RatioGI50
# [4] = Selectivity index, ratio of GI50 for mouse HT22 cells to GI50 for human AGS cells; type: toxicity; settings: HT22 cells and AGS cells, read-out: RatioGI50
# AGS [5] = experiment: Cell cycle arrest in human AGS cells assessed as accumulation at G0/G1 phase at 0.25 uM after 24 hrs by propidium iodide staining based flow cytometry (reference value: 52.87%); type: functional
# Summary of the method: (§2)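 Cells washed twice in ice-cold PBS, fixed in ice-cold 70% ethanol, treated with 0.1 mg/mL RNase, stained with propidium iodide. Phase distribution determined by flow cytometry.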
# AGS [6] = experiment: Cell cycle arrest in human AGS cells assessed as accumulation at S phase at 0.25 uM after 24 hrs by propidium iodide staining based flow cytometry (reference value: 37.94%); type: functional; summary of the method: as §2
# AGS [7] = experiment: Cell cycle arrest in human AGS cells assessed as accumulation at G2/M phase at 0.25 uM after 24 hrs by propidium iodide staining based flow cytometry (reference value: 9.18%); type: functional; summary of the method: as §2
# AGS [8] = experiment: Cell cycle arrest in human AGS cells assessed as accumulation at G0/G1 phase at 0.5 uM after 24 hrs by propidium iodide staining based flow cytometry (reference value: 52.87%); type: functional; summary of the method: as §2
# AGS [9] = experiment: Cell cycle arrest in human AGS cells assessed as accumulation at S phase at 0.5 uM after 24 hrs by propidium iodide staining based flow cytometry (reference value: 37.94%); type: functional; summary of the method: as §2
# AGS [10] = experiment: Cell cycle arrest in human AGS cells assessed as accumulation at G2/M phase at 0.5 uM after 24 hrs by propidium iodide staining based flow cytometry (reference value: 9.18%); type: functional; summary of the method: as §2
# AGS [11] = experiment: Cell cycle arrest in human AGS cells assessed as accumulation at G0/G1 phase at 1 uM after 24 hrs by propidium iodide staining based flow cytometry (reference value: 52.87%); type: functional; summary of the method: as §2
# AGS [12] = experiment: Cell cycle arrest in human AGS cells assessed as accumulation at S phase at 1 uM after 24 hrs by propidium iodide staining based flow cytometry (reference value: 37.94%); type: functional; summary of the method: as §2
# AGS [13] = experiment: Cell cycle arrest in human AGS cells assessed as accumulation at G2/M phase at 1 uM after 24 hrs by propidium iodide staining based flow cytometry (reference value: 9.18%); type: functional; summary of the method: as §2
# AGS [14] = experiment: Cell cycle arrest in human AGS cells assessed as accumulation at G0/G1 phase at 2 uM after 24 hrs by propidium iodide staining based flow cytometry (reference value: 52.87%); type: functional; summary of the method: as §2
# AGS [15] = experiment: Cell cycle arrest in human AGS cells assessed as accumulation at S phase at 2 uM after 24 hrs by propidium iodide staining based flow cytometry (reference value: 37.94%); type: functional; summary of the method: as §2
# AGS [16] = experiment: Cell cycle arrest in human AGS cells assessed as accumulation at G2/M phase at 2 uM after 24 hrs by propidium iodide staining based flow cytometry (reference value: 9.18%); type: functional; summary of the method: as §2
# AGS [17] = experiment: Induction of apoptosis in human AGS cells assessed as viable cells at 0.25 uM after 24 hrs by Annexin V-FITC/propidium iodide-double staining based flow cytometry (reference value: 69.90%); type: functional; settings: read-out: Activity
# AGS [18] = experiment: Induction of apoptosis in human AGS cells assessed as early apoptotic cells at 0.25 uM after 24 hrs by Annexin V-FITC/propidium iodide-double staining based flow cytometry (reference value: 12.80%); type: functional
# AGS [19] = experiment: Induction of apoptosis in human AGS cells assessed as late apoptotic cells at 0.25 uM after 24 hrs by Annexin V-FITC/propidium iodide-double staining based flow cytometry (reference value: 16.90%); type: functional
# AGS [20] = experiment: Induction of apoptosis in human AGS cells assessed as necrotic cells at 0.25 uM after 24 hrs by Annexin V-FITC/propidium iodide-double staining based flow cytometry (reference value: 0.40%); type: functional
# AGS [21] = experiment: Induction of apoptosis in human AGS cells assessed as viable cells at 0.5 uM after 24 hrs by Annexin V-FITC/propidium iodide-double staining based flow cytometry (reference value: 69.90%); type: functional; settings: read-out: Activity
# AGS [22] = experiment: Induction of apoptosis in human AGS cells assessed as early apoptotic cells at 0.5 uM after 24 hrs by Annexin V-FITC/propidium iodide-double staining based flow cytometry (reference value: 12.80%); type: functional
# AGS [23] = experiment: Induction of apoptosis in human AGS cells assessed as late apoptotic cells at 0.5 uM after 24 hrs by Annexin V-FITC/propidium iodide-double staining based flow cytometry (reference value: 16.90%); type: functional
# AGS [24] = experiment: Induction of apoptosis in human AGS cells assessed as necrotic cells at 0.5 uM after 24 hrs by Annexin V-FITC/propidium iodide-double staining based flow cytometry (reference value: 0.40%); type: functional
# AGS [25] = experiment: Induction of apoptosis in human AGS cells after 24 hrs by Annexin V-FITC/propidium iodide-double staining based flow cytometry; type: functional, cell-based
# AGS [26] = experiment: Cell cycle arrest in human AGS cells assessed as accumulation at G2/M phase after 24 hrs by propidium iodide staining based flow cytometry; type: functional; summary of the method: as §2
# AGS [27] = experiment: Cell cycle arrest in human AGS cells assessed as accumulation at G0/G1 phase at 50 nM after 24 hrs by propidium iodide staining based flow cytometry (reference value: 52.87%); type: functional; summary of the method: as §2
# AGS [28] = experiment: Cell cycle arrest in human AGS cells assessed as accumulation at S phase at 50 nM after 24 hrs by propidium iodide staining based flow cytometry (reference value: 37.94%); type: functional; summary of the method: as §2
# AGS [29] = experiment: Cell cycle arrest in human AGS cells assessed as accumulation at G2/M phase at 50 nM after 24 hrs by propidium iodide staining based flow cytometry (reference value: 9.18%); type: functional; summary of the method: as §2
compound,measurement,setting,value
COc1cc(Cn2cnc3c(Cl)nc(Cl)nc32)cc(OC)c1,GI50,K562,4.6 µM
same,GI50,SH-SY5Y,1.7 µM
same,GI50,AGS [1],3.8 µM
same,CC50 at 48 h,[2],> 100 µM
same,inhibition,Tubulin (Sus scrofa),13%
COc1cc(Cn2cnc3c(Cl)ncnc32)cc(OC)c1OC,GI50,K562,> 50 µM
same,GI50,SH-SY5Y,> 100 µM
same,GI50,AGS [1],> 50 µM
COc1ccc(N(C)c2nc(Cl)nc3c2ncn3C)cc1,GI50,K562,2.3 µM
same,GI50,SH-SY5Y,3.4 µM
same,GI50,AGS [1],0.26 µM
same,CC50 at 48 h,[2],> 100 µM
same,selectivity ratio,[3],23
same,selectivity ratio,[4],430
same,Activity,AGS [5],50.11%
same,Activity,AGS [6],39.78%
same,Activity,AGS [7],10.11%
same,Activity,AGS [8],47.34%
same,Activity,AGS [9],39.98%
same,Activity,AGS [10],12.68%
same,Activity,AGS [11],36.62%
same,Activity,AGS [12],38.2%
same,Activity,AGS [13],25.18%
same,Activity,AGS [14],21.64%
same,Activity,AGS [15],14.87%
same,Activity,AGS [16],63.49%
same,viability at 0.25 µM,AGS [17],63.5%
same,Activity,AGS [18],10.45%
same,Activity,AGS [19],23.8%
same,Activity,AGS [20],2.25%
same,viability at 0.5 µM,AGS [21],59.2%
same,Activity,AGS [22],12.35%
same,Activity,AGS [23],27.6%
same,Activity,AGS [24],0.85%
same,Activity,AGS [25],Dose-dependent effect
same,Activity,AGS [26],Dose-dependent effect
same,inhibition,Tubulin (Sus scrofa),41%
COc1ccc(Cn2cnc3c(Cl)ncnc32)cc1OC,GI50,K562,> 50 µM
same,GI50,SH-SY5Y,> 100 µM
same,GI50,AGS [1],> 100 µM
COc1cc2c(c(OC)c1OC)-c1ccc(OC)c(=O)cc1[C@@H](NC(C)=O)CC2 [COLCHICINE],GI50,K562,0.02 µM
same,GI50,SH-SY5Y,0.04 µM
same,GI50,AGS [1],0.04 µM
same,Activity,AGS [27],1.2%
same,Activity,AGS [28],12.58%
same,Activity,AGS [29],86.22%
